According to ChEMBL document CHEMBL4014334, “BET Bromodomain Inhibitors with One-Step Synthesis Discovered from Virtual Screen” (J Med Chem, 2017):
The source made the active and inactive calls. No cut-off for these calls is given here.

Columns and labels:
[1] = biological target: T1, Nucleosome-remodeling factor subunit BPTF (Homo sapiens, UniProt Q12830); assay: Binding affinity to 5FW-labeled BPTF (unknown origin) by PrOF NMR spectroscopic analysis
Outline: (§1)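 BrdT samples also contain 3 mM DTT. Spectra recorded with compound present and absent at 500 MHz, 90° flip angle, 0.7 s relaxation delay, 0.1 s acquisition, 500 transients. The read-out is broadening or shift of the binding-pocket Trp resonance.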

[2] = biological target: T2, Bromodomain-containing protein 4 (Homo sapiens, UniProt O60885); assay: Binding affinity to 5FW-labeled BRD4 bromodomain 1 (unknown origin) expressed in Escherichia coli BL21(DE3) by PrOF NMR spectroscopic analysis; outline: as §1
[3] = biological target: T3, Bromodomain testis-specific protein (Homo sapiens, UniProt Q58F21); assay: Binding affinity to 5FW-labeled BRDT bromodomain 1 W50 residue (unknown origin) expressed in Escherichia coli BL21(DE3) by PrOF NMR spectroscopic analysis
Outline: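 5FW-BrdT(1) at 40–50 μM in 50 mM Tris, 100 mM NaCl, 3 mM DTT, pH 7.4, 5% D2O. The pocket Trp resonance is followed for broadening and for a new upfield peak as ligand is titrated.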

[4] = biological target: T3, Bromodomain testis-specific protein; assay: Binding affinity to 5FW-labeled BRDT bromodomain 1 residue (unknown origin) expressed in Escherichia coli BL21(DE3) by PrOF NMR spectroscopic analysis
[5] = biological target: T2, Bromodomain-containing protein 4; assay: Binding affinity to 5FW-labeled BRD4 bromodomain 1 (unknown origin) up to 600 uM by PrOF NMR spectroscopic analysis; outline: as §1
[6] = biological target: T2, Bromodomain-containing protein 4; assay: Inhibition of BRD4 bromodomain in human MM1S cells assessed as reduction in c-Myc levels up to 10 uM after 6 hrs by Western blot analysis; format: cell-based
Outline: (§2)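 MM1.S cells (1×10^6 per well) are treated with increasing inhibitor concentrations for 6 h, then lysed with protease/phosphatase inhibitors and 5 mM EDTA at 4 °C. Lysates are resolved by SDS-PAGE and immunoblotted for c-Myc and p21Cip1, with vinculin as loading reference and chemiluminescent detection.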

MM1.S = assay: Cytotoxicity against human MM1S cells assessed as reduction in cell viability up to 10 uM after 72 hrs by MTT assay; format: functional, cell-based
Outline: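 MM1.S cells are grown in RPMI-1640 with 10% FBS at 37 °C and 5% CO2. About 20,000 cells per well are exposed to compound or 0.1% DMSO vehicle for 72 h, with 6 replicates per concentration. MTT (2 mg/ml) is added for 3 h at 37 °C and formazan is dissolved in DMSO. A540 is read and IC50 is fitted.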

[7] = biological target: T2, Bromodomain-containing protein 4; assay: Inhibition of BRD4 bromodomain in human MM1S cells assessed as upregulation of p21Cip1 levels up to 10 uM after 6 hrs by Western blot analysis; format: cell-based; outline: as §2
[8] = biological target: T3, Bromodomain testis-specific protein; assay: Binding affinity to BRDT bromodomain 1 (29 to 134 residues)(unknown origin) expressed in Escherichia coli BL21(DE3) assessed as change in melting temperature at 150 uM at 25 to 75 degC after 5 mins by SYPRO orange dye based differential scanning fluorimetric analysis
Outline: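 DSF with 10 μM BrdT(1) in 50 mM HEPES pH 7.5, 100 mM NaCl, with 5x SYPRO Orange. The 8-point dose range is 1250–9 μM at 2.5% DMSO, run in duplicate. After 5 min at 25 °C, samples are heated from 25 to 75 °C in 0.2 °C steps. Tm is the peak of the negative first derivative. ΔTm is taken against the DMSO control. Plates with Z' below 0.5 are excluded.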

[9] = biological target: T2, Bromodomain-containing protein 4; assay: Inhibition of BI-BODIPY binding to BRD4 bromodomain 1 (42 to 168 residues)(unknown origin) expressed in Escherichia coli BL21(DE3) by fluorescence anisotropy assay
Outline: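 Competition fluorescence anisotropy in 50 mM Tris, 100 mM NaCl, pH 7.4, 4 mM CHAPS, 0.5% DMSO; BrdT also contains 3 mM DTT. Tracer BI-BODIPY is at 0.025 μM. Protein is set at the level giving 80% tracer bound. Ex 485/em 535. A four-parameter IC50 is converted to Ki by a Cheng-Prusoff variant, from ≥3 independent experiments.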

[10] = biological target: T3, Bromodomain testis-specific protein; assay: Inhibition of BI-BODIPY binding to BRDT bromodomain 1 (29 to 134 residues) (unknown origin) expressed in Escherichia coli BL21(DE3) by fluorescence anisotropy assay
[11] = biological target: T3, Bromodomain testis-specific protein; assay: Inhibition of BRDT bromodomain 2 (unknown origin) by fluorescence anisotropy assay
[12] = biological target: Bromodomain and WD repeat-containing protein 1 (Homo sapiens) (UniProt Q9NSI6); assay: Inhibition of human WDR9 bromodomain 2 (1310 to 1430 residues) expressed bacterial expression system at 20 uM by bromoscan assay
[13] = biological target: T2, Bromodomain-containing protein 4; assay: Binding affinity to human BRD4 bromodomain 1 (44 to 168 residues) expressed in bacterial expression system by qPCR-based bromoscan assay
[14] = biological target: T2, Bromodomain-containing protein 4; assay: Inhibition of biotin-labeled (+)-JQ1 binding to His-tagged BRD4 bromodomain 1 (42 to 168 residues) (unknown origin) expressed in Escherichia coli BL21(DE3) after 1 hr by alpha screen assay
Outline: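 AlphaScreen in 50 mM HEPES, 150 mM NaCl, 0.01% Tween-20, 0.1% BSA, pH 7.4. Final concentrations are His-Brd4(1) 0.020 μM, biotinylated JQ1 probe 0.010 μM, and Ni acceptor and streptavidin donor beads each at 10 μg/ml. Compounds are added as a 10-point 1:√10 dilution. Plates are incubated 1 h at room temperature in low light.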

[15] = biological target: T3, Bromodomain testis-specific protein; assay: Binding affinity to human BRDT bromodomain 1 (21 to 137 residues) expressed in bacterial expression system by q-PCR-based bromoscan assay
Outline: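 BromoScan direct titration against BrdT(1), giving a dissociation constant Kd.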

[16] = biological target: SWI/SNF-related matrix-associated actin-dependent regulator of chromatin subfamily A member 2 (Homo sapiens) (UniProt P51531); assay: Inhibition of human SMARCA2 bromodomain (1337 to 1486 residues) expressed bacterial expression system at 20 uM by bromoscan assay
[17] = biological target: T3, Bromodomain testis-specific protein; assay: Inhibition of biotin-labeled (+)-JQ1 binding to His-tagged BRDT bromodomain 1 (29 to 134 residues) (unknown origin) expressed in Escherichia coli BL21(DE3) after 1 hr by alpha screen assay
Outline: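 Competition AlphaScreen: His-BrdT(1) 0.020 μM with Ni-acceptor beads 10 μg/ml and biotinylated probe 0.010 μM, in 50 mM HEPES, 150 mM NaCl, 0.01% Tween-20, 0.1% BSA, pH 7.4. Compounds pin-transferred as a 10-point 1:√10 dilution, then streptavidin donor beads 10 μg/ml added. Incubation 1 h at room temperature in low light.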

[18] = biological target: T2, Bromodomain-containing protein 4; assay: Inhibition of acetylated histone4 (1 to 21 residues) binding to His-tagged BRD4 bromodomain 1 (42 to 168 residues) (unknown origin) expressed in Escherichia coli BL21(DE3) after 1 hr by alpha screen assay
Outline: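 Run by Reaction Biology as AlphaScreen of Brd4(1) binding to acetylated histone H4 (1-21) peptide, at a constant 1% DMSO, with a reference BET inhibitor as positive control.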

[19] = biological target: T2, Bromodomain-containing protein 4; assay: Binding affinity to 5FW-labeled BRD4 bromodomain 1 (unknown origin) expressed in Escherichia coli BL21(DE3) up to 50 uM by PrOF NMR spectroscopic analysis; outline: as §1
[20] = biological target: T1, Nucleosome-remodeling factor subunit BPTF; assay: Binding affinity to 5FW-labeled BPTF (unknown origin) up to 500 uM by PrOF NMR spectroscopic analysis; outline: as §1
[21] = Stability in DMSO at -20 degC by ESI-MS analysis; format: physicochemical
[22] = biological target: Histone acetyltransferase p300 (Homo sapiens) (UniProt Q09472); assay: Inhibition of human P300 bromodomain (1040 to 1161 residues) expressed bacterial expression system at 20 uM by bromoscan assay
[23] = biological target: T2, Bromodomain-containing protein 4; assay: Binding affinity to 5FW-labeled BRD4 bromodomain 1 (unknown origin) expressed in Escherichia coli BL21(DE3) up to 50 uM in presence of serum by PrOF NMR spectroscopic analysis
[24] = biological target: CREB-binding protein (Homo sapiens) (UniProt Q92793); assay: Inhibition of human CBP bromodomain (1081 to 1197 residues) expressed bacterial expression system at 20 uM by bromoscan assay
CREB-binding protein (Homo sapiens), sequence (Q92793 2-2442 limits assumed): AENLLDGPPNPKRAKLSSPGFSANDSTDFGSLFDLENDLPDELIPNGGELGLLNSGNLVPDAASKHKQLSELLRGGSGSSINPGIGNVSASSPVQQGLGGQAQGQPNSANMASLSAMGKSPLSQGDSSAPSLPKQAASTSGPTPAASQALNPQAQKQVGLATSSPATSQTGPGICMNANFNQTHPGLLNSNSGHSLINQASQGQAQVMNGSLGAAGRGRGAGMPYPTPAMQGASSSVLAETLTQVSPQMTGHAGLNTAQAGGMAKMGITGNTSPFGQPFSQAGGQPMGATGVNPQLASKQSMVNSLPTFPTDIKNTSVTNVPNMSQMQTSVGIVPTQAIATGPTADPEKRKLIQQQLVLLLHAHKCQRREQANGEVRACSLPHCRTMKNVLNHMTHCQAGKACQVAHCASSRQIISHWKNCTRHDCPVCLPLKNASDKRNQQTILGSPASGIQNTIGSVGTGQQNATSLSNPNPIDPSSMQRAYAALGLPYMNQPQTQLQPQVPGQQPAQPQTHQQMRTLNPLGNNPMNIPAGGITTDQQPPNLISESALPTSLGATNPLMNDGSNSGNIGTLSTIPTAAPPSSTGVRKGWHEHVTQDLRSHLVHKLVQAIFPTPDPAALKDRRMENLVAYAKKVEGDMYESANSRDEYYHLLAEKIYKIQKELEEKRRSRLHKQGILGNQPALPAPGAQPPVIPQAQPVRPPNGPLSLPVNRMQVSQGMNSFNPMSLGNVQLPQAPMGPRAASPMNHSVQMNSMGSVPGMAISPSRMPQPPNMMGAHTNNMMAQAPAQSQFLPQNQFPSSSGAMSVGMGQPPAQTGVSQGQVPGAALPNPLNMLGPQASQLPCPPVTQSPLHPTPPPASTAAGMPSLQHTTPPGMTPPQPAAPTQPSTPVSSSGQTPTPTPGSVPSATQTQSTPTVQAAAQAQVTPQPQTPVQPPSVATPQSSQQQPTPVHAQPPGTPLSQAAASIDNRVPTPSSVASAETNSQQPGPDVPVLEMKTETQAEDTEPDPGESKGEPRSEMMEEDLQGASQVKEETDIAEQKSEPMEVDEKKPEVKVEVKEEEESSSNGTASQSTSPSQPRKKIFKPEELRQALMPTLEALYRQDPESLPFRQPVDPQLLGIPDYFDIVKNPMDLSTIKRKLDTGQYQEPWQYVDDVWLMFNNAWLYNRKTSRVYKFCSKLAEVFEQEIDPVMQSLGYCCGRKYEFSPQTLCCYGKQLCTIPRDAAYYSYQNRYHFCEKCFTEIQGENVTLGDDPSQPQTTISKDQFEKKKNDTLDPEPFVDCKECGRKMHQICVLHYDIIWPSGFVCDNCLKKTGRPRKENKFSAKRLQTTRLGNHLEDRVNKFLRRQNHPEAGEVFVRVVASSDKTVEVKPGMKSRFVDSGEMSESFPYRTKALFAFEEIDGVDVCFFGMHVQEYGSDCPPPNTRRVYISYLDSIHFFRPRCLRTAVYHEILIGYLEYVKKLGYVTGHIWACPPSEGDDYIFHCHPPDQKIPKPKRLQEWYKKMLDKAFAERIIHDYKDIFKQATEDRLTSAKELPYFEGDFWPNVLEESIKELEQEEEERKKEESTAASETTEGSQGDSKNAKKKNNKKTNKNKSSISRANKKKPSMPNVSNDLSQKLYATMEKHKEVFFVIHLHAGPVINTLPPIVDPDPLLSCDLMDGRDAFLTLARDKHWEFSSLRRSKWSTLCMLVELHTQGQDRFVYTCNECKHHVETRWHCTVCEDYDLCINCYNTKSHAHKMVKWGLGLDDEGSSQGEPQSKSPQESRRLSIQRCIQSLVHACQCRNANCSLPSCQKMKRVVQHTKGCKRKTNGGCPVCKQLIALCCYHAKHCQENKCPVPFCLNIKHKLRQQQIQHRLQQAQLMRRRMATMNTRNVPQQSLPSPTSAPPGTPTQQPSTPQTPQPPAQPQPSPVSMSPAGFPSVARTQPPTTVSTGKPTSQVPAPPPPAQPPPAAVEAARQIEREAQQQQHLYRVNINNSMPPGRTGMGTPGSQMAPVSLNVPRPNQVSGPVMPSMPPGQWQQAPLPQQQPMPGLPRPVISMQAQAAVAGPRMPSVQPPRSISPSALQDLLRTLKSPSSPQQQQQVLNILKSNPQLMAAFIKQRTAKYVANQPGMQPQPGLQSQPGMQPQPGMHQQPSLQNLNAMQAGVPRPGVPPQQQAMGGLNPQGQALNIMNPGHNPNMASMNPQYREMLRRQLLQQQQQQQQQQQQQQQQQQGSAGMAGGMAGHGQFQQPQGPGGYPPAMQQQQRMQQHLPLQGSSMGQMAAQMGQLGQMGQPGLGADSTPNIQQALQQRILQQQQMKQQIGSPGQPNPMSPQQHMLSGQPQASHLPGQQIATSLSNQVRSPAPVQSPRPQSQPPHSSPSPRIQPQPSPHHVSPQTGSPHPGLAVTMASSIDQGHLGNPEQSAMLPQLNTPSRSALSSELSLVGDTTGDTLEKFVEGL

Histone acetyltransferase p300 (Homo sapiens), sequence (Q09472 whole entry, the tested form may be a part): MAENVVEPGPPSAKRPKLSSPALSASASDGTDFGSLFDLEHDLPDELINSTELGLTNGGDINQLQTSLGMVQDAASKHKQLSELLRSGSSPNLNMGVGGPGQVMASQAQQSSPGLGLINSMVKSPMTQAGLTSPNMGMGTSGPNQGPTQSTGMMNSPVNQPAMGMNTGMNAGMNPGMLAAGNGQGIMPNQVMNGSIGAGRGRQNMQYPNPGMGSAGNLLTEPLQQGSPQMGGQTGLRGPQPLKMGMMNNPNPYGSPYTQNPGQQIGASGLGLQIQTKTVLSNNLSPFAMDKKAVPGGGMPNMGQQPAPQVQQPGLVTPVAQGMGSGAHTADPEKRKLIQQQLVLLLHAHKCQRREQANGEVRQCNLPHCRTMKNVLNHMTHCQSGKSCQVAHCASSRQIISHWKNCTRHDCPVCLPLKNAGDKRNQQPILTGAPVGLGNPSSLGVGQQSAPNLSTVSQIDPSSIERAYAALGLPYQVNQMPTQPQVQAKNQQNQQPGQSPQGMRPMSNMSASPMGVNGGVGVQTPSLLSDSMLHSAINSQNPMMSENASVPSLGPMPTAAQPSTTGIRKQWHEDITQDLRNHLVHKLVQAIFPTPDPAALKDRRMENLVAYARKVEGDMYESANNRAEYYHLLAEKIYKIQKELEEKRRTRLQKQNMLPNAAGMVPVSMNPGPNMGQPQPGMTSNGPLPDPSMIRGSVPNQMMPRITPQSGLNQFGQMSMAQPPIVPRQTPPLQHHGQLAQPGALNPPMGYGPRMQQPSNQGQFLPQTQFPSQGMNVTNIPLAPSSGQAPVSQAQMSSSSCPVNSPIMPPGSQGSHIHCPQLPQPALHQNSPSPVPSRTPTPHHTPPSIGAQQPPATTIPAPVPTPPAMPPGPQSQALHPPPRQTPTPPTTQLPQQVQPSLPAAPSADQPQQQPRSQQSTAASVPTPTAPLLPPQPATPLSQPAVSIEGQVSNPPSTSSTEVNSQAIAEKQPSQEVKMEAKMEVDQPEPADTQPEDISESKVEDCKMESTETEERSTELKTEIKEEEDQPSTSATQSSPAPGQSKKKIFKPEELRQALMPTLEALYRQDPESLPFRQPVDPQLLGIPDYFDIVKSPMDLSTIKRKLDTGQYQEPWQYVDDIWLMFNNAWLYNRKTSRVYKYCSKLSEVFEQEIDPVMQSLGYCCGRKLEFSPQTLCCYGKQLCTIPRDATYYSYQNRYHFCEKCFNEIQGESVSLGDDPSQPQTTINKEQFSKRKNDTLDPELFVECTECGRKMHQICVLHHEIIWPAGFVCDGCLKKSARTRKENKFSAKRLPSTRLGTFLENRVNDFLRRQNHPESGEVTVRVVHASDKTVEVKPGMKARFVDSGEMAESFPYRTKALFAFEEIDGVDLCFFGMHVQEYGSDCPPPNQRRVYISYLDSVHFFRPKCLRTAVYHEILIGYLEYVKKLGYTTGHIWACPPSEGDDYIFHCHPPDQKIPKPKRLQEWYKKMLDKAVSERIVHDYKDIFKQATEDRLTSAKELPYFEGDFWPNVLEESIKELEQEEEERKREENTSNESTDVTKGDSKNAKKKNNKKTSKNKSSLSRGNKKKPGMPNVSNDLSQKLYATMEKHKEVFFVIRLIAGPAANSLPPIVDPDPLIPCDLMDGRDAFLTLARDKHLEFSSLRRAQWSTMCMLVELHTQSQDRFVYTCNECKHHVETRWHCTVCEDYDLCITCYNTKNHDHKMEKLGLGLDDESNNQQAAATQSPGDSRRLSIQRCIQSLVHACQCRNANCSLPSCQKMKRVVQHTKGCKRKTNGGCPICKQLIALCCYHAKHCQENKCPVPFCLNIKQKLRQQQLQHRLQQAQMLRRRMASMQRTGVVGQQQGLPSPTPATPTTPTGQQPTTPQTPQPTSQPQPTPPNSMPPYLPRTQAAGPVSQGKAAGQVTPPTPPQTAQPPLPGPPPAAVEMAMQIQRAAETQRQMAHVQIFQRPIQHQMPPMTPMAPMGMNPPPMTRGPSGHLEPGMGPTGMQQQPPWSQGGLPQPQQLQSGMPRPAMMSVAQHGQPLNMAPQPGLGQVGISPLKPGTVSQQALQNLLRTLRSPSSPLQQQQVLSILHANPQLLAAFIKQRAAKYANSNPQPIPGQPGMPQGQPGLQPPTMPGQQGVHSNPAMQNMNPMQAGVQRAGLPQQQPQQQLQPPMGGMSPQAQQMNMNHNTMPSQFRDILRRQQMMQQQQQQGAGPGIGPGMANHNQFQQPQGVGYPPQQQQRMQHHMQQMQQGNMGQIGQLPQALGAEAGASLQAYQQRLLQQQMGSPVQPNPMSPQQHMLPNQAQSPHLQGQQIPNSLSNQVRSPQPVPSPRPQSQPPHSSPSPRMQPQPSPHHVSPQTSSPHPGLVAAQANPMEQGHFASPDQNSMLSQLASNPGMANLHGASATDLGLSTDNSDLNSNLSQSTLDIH

## CCn1c(N)cc(=O)[nH]c1=O
[1]
  Kd: 6800 µM
[2]
  Kd: 660 µM
[3]
  Kd: 1500 µM
[4]
  Kd: 1500 µM

## Cc1ccc(C2C3=C(COC3=O)Nc3c2c(=O)[nH]c(=O)n3CC(F)(F)F)cc1 (stereo not drawn)
[5]
  Activity: Active
[6]
  inhibition: inactive
MM1.S
  Activity: inactive
[7]
  inhibition: inactive
[8]
  ΔTm: -0.54 °C
[9]
  Ki: 0.16 µM
[10]
  Ki: 0.85 µM
[11]
  Ki: ≤ 0.45 µM

## CCn1c2c(c(=O)[nH]c1=O)C(c1ccc(C)cc1)C1=C(COC1=O)N2 (stereo not drawn)
[12]
  inhibition: 72%
[6]
  inhibition: inactive
MM1.S
  Activity: inactive
[13]
  Kd: 0.84 µM
[14]
  IC50: 1 µM
[15]
  Kd: 1.6 µM
[7]
  inhibition: inactive
[16]
  inhibition: 71%
[8]
  ΔTm: 4.8 °C
[17]
  IC50: 2.3 µM
[9]
  Ki: 0.37 µM
[18]
  IC50: 0.9 µM
[19]
  Activity: Active
[10]
  IC50: 5.2 µM
  Ki: 0.69 µM
[20]
  Activity: inactive
[21]
  Stability: Stable
[22]
  inhibition: 66%
[23]
  Activity: Active
[24]
  inhibition: 68%
[11]
  Ki: ≤ 0.45 µM
